Compound activity: PubChem, Johns Hopkins Ion Channel Center
TRPC4 block = TRPC4 (mouse) channel inhibition; 300,000 compounds, 0.39% hits; AID 2247; B-score at 10 µM; HEK293 TRPC4beta/mu-opioid, DAMGO-evoked Fluo4 calcium flux; stronger effect = lower value; Q9QUQ5;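 active = B-score over 3 SD under the library average, no early fluorescence shift, positive overall ratio signal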
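System: stable TRPC4beta/mu-opioid receptor HEK293 cells; Dosing: single-point compound dosing; Measured by: Fluo4 Ca2+ flux fluorescence; Read-out basis: per-well B score of integrated baseline-normalized Fluo4 ratio.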
TRPC6 activator = mouse TRPC6 channel activation; Q61143; HEK293-TRPC6 membrane potential dye fluorescence; stronger effect = higher value; B-score at 10 µM; 310,000 compounds, 0.13% hits;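 active = B-score of the integrated fluorescence ratio above library mean plus 3 SD, and starting fluorescence ratio within library mean plus 5 SD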;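 note: higher score means more depolarization so channel activation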
TRPC4 PAM = allosterically enhances the mouse TRPC4 cation channel | Q9QUQ5 | HEK293 TRPC4beta/mu-opioid, DAMGO EC20, Fluo-4 Ca2+ flux; stronger effect = higher value | B-score at 10 µM | 310,000 compounds, 0.42% hits | AID 2227;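 active = B-score of calcium response area above 5 SD of library B-scores, with initial fluorescence ratio within 5 SD of library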;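 note: B-score of integrated fluorescence ratio over time as area under calcium response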
TRPC6 inhibitor = inhibitors of mouse TRPC6 channel. Q61143. HEK293-TRPC6, membrane potential dye, ACh-evoked depolarization; stronger effect = lower value. B-score at 10 µM. 310,000 compounds, 1.1% hits;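 active = B-score under library mean minus 3 SD, initial fluorescence not abnormally high, positive integrated signal ratio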;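 note: B-score derived from integrated fluorescence ratio over the kinetic read; more negative B-score means stronger inhibition of depolarization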
TRPC4 act = opens the mouse TRPC4 cation channel. Q9QUQ5. HEK293 TRPC4beta/mu-opioid, Fluo4 calcium fluorescence; stronger effect = higher value. B-score at 10 µM. 310,000 compounds, 0.49% hits;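 active = B-score above 5 SD of library B-scores, and initial fluorescence ratio not above library mean plus 5 SD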;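 note: positive B-score marks a calcium rise read as TRPC4 activation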
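Assay system: HEK293 stable line with TRPC4beta plus mu-opioid receptor; schedule: 45 min room-temperature Fluo4 loading, 110 s read; technique: kinetic Fluo4 calcium fluorescence; evaluation: integrated baseline-normalised fluorescence ratio, converted to per-well B score; controls: buffer (low) and maximal DAMGO (high)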
Kir21 inh = Kir2.1 (mouse) channel inhibition; HEK293-Kir2.1, FluxOR thallium flux fluorescence; stronger effect = lower value; 310,000 compounds, 0.85% hits; B-score at 10 µM; P35561;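 active = fluorescence ratio B-score at or below minus 3 SD of library scores, with starting-brightness B-score within 2 SD, cut at about -4.2 in these data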;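 note: channel flux triggered by added potassium and thallium sulfate stimulus; B-score of peak minus minimum fluorescence over baseline after thallium stimulus; more negative B-score means stronger Kir2.1 block with less thallium influx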
Target sequence (P35561 whole entry, looked up): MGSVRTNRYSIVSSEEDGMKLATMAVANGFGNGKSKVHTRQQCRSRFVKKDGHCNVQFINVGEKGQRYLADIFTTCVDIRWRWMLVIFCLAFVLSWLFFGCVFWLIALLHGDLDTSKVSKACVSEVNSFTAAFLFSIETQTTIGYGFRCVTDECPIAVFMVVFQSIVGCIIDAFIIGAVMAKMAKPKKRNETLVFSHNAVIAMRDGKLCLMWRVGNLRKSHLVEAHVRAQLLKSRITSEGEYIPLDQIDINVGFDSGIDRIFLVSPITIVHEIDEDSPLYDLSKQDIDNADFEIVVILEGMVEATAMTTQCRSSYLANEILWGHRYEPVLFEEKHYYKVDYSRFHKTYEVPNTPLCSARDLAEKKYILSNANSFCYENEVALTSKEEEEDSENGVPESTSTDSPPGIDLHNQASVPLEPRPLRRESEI
HEK293 TRPC6 ctr = counter-screen for TRPC6 modulators: effect in parental HEK293 cells; shares compounds with TRPC6 inhibitor; membrane potential dye fluorescence; membrane potential signal change, % at 10 µM; 2,400 compounds, 51% hits; AID 488924;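 active = membrane potential signal moves up or down beyond 5 SD from buffer-only wells, on both duplicate plates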
HEK293 MPD ctr 2 = second check of TRPC6 modulator effects in parental HEK293 cells | shares compounds with TRPC6 inhibitor | membrane potential dye fluorescence; after compound, maximal acetylcholine stimulation | inhibition, % at 10 µM | 2,400 compounds, 14% hits | AID 488926;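 active = membrane potential signal drops by more than 5 SD from the mean control signal, in both duplicate plates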;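 note: plate controls were acetylcholine ECmax control wells for no effect and buffer only wells for full effect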
TRPC4/MOR mod = mouse TRPC4 off-target activity of TRPC6 modulators | shares compounds with TRPC6 inhibitor | HEK293 TRPC4/mu-opioid, membrane potential fluorescence | percent change from control (negative = decrease, positive = increase), % at 10 µM | 2,400 compounds, 69% hits | AID 488927;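 active = membrane potential signal moved up or down beyond 5 SD of buffer control wells, in both duplicate plates, actives on both sides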;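 note: plate controls were assay buffer wells for no effect and DAMGO maximal-effect wells for full effect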
TRPC4 ctr inh 2 = second check of whether TRPC6 modulators also affect mouse TRPC4; HEK293 TRPC4/mu-opioid, membrane potential dye fluorescence; stimulated with maximal-effect DAMGO; 2,400 compounds, 55% hits; inhibition, % at 10 µM; shares compounds with TRPC6 inhibitor;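 active = drop in membrane potential signal beyond 5 SD of the control wells in both duplicate plates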;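 note: TRPC4 counter screen for TRPC6 hits run under conditions tuned for TRPC6 not TRPC4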
TRPC6 inh conf = mouse TRPC6 inhibitor confirmation; shares compounds with TRPC6 inhibitor; HEK293-TRPC6, membrane potential dye, ACh-evoked depolarization; inhibition, % at 10 µM; 3,300 compounds, 43% hits;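 active = fluorescence ratio falls more than 5 SD below the full-stimulation control mean, in both duplicate runs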;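 note: integrated fluorescence ratio of peak minus minimum over baseline after agonist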
TRPC6 act confirm = mouse TRPC6 activator confirmation; shares compounds with TRPC6 inhibitor; HEK293-TRPC6 membrane potential dye fluorescence, FDSS; activation, % at 10 µM; 2,800 compounds, 11% hits; AID 488961;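 active = ratio signal rise beyond 5 SD above unstimulated control wells' mean, seen in both duplicate runs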;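 note: plate controls were buffer EC0 wells for no effect and acetylcholine ECmax response for full effect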
An asterisk follows results filed as active; i = inactive; . = no result shown. Hits are enriched below; roughly 3% of the tested compounds scored in any of these assays.

SMILES | TRPC4 block | TRPC6 activator | TRPC4 PAM | TRPC6 inhibitor | TRPC4 act | Kir21 inh | HEK293 TRPC6 ctr | HEK293 MPD ctr 2 | TRPC4/MOR mod | TRPC4 ctr inh 2 | TRPC6 inh conf | TRPC6 act confirm
COc1ccc(C(=O)COc2ccc(F)cc2)c(O)c1 | i | i | i | i | i | -0.4 | . | . | . | . | . | .
CC(C)NC(=O)CCc1nc2cccnc2n1-c1ccccc1 | i | i | i | -5.86* | i | 0.79 | i | i | i | i | i | i
CC(C)C1CC(CCN)(Cc2ccccc2)CCO1 (stereo not drawn) | i | i | i | i | i | -1.14 | . | . | . | . | . | .
Cc1ccc(-c2nc3ncccn3c2Nc2ccccc2C)o1 | i | i | i | -5.85* | i | -1.64 | -115.0%* | i | -18.5%* | 68.5%* | i | i
O=C(c1ccccc1[N+](=O)[O-])N1CCc2ccccc2C1 | i | i | i | i | i | 0.48 | . | . | . | . | . | .
COC(=O)c1ccc(-c2noc(CN3CCCCC3c3nccn3C)n2)cc1 (stereo not drawn) | i | i | i | -5.09* | i | -1.71 | 163.5%* | i | 37.5%* | 36.5%* | 43.0%* | .
Cc1cccc(C)c1Nc1c(-c2ccc(N3CCOCC3)cc2)nc2ncccn12 | i | i | i | -8.04* | i | 0.04 | -123.0%* | 56.5%* | -27.5%* | 97.0%* | 76.0%* | i
Cc1cc(C(=O)c2ccc(C(C)(C)C)cc2)c(NC(=O)CCl)s1 | i | i | i | i | i | 0.15 | . | . | . | . | . | .
CN1CCc2cc3c(c4c2[C@H]1[C@H](O)c1ccccc1-4)OCO3 | i | i | i | -5.09* | i | -1.12 | i | i | -23.5%* | 47.5%* | i | i
Cc1cccc(N2C(=O)CC(N3CCN(c4ccccn4)CC3)C2=O)c1 (stereo not drawn) | i | i | i | i | i | 0.68 | . | . | . | . | . | .
CCCOc1ccc(C(=O)NNC(=S)NC(=O)c2ccccc2[N+](=O)[O-])cc1 | i | i | i | i | i | -0.53 | . | . | . | . | . | .
COc1ccc(OC)c2sc(N(CCN(C)C)C(=O)c3cc(Cl)sc3Cl)nc12 | i | i | i | -5.46* | 102* | 0.31 | i | i | -42.5%* | 80.0%* | i | i
N=c1c2c(-c3ccccc3)c(-c3ccccc3)n(Cc3ccco3)c2ncn1CCCO | i | i | i | -5.1* | i | -5.47* | 149.5%* | i | 20.0%* | 76.0%* | i | .
COc1ccccc1CNC(=O)CCCNC(=O)c1ccc(Cl)cc1 | i | i | i | i | i | -0.03 | . | . | . | . | . | .
CCn1c(COc2ccccc2)nnc1SCC(=O)NC1CCCCC1 | i | i | i | i | i | 0.64 | . | . | . | . | . | .
COc1ccccc1C(C)NCC(=O)NCc1ccc(C)cc1 (stereo not drawn) | i | i | i | i | i | -0.18 | . | . | . | . | . | .
